Experimental data published in ChEMBL document CHEMBL1143626, “Morphiceptin analogues containing a dipeptide mimetic structure: an investigation on the bioactive topology at the mu-receptor” (J Med Chem, 2005).
pEC50, pKi: −log10 of the molar value. Where a SMILES comes first, the peptide text is derived from it. [ ]: non-standard residue; d: D form.

Tests used:
Cavia porcellus [1] = organism: Cavia porcellus; test: Efficacy against isolated guinea pig ileum contraction induced by electrical stimulation; assay type: functional
Procedure, shortened: (§1)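 Electrical field stimulation was applied after 30-40 min equilibration: train 100 ms, pulse width 1 ms, pulse interval 10 ms, supramaximal 20 V. Compounds were added cumulatively at 3-fold steps (0.1 nM to 1 µM), with parallel runs in 10 nM naloxone. Isotonic tension was recorded as % of control […]. Efficacy is the maximal inhibition; EC50 is the half-maximal concentration. Mean ± SEM, 4-6 experiments.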

[2] = target: Delta-type opioid receptor (Rattus norvegicus) (UniProt P33533); test: Inhibition of [3H]naltrindole binding to rat whole brain Opioid receptor delta at 1-10 uM
Delta-type opioid receptor (Rattus norvegicus), sequence (P33533 whole entry): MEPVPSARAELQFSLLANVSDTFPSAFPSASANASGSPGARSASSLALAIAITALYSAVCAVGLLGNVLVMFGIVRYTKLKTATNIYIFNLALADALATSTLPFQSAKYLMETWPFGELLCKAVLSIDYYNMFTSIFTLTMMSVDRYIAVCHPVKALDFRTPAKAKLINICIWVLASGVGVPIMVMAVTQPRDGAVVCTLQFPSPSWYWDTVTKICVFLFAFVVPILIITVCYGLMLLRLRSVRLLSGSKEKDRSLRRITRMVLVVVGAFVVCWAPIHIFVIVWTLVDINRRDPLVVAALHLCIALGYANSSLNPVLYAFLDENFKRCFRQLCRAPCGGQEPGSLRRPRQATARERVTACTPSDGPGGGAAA
Procedure, shortened: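 Brain (minus cerebellum) membranes were labelled with [3H]naltrindole as the δ radioligand. […] Mean ± SEM, n experiments.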

Mu-type opioid receptor = Mu-type opioid receptor (Rattus norvegicus, UniProt P33535); test: Inhibition of [3H]DAMGO binding to rat whole brain Opioid receptor mu
Mu-type opioid receptor, sequence (P33535 whole entry): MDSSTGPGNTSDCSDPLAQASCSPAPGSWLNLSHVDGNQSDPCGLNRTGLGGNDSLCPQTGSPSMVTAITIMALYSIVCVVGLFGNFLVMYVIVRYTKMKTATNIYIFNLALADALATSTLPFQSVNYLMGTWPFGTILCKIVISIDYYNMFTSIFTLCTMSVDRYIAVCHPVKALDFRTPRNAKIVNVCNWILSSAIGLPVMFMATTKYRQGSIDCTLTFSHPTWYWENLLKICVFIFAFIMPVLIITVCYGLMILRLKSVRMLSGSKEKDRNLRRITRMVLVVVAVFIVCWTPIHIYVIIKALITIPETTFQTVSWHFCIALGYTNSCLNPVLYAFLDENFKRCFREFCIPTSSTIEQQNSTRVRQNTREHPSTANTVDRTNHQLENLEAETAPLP
Procedure, shortened: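 Rat whole-brain (minus cerebellum) membranes (0.3 mg protein) were incubated with 0.7 nM [3H]DAMGO and peptide (1 nM to 10 µM) for 2 h at 25 °C. Buffer was 50 mM Tris-HCl pH 7.4, 5 mM MgCl2, with protease inhibitors. Nonspecific binding was defined with 10 µM BNTX. Bound ligand was separated by GF/C filtration. Mean ± SEM, ≥3 experiments.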

Cavia porcellus [3] = organism: Cavia porcellus; test: Inhibition of isolated guinea pig ileum contraction induced by electrical stimulation; assay type: functional; procedure, shortened: as §1

Structure (SMILES)	Efficacy (Cavia porcellus [1]) [%]	inhibition [2] [%]	pKi (Mu-type opioid receptor)	pEC50 (Cavia porcellus [3])
NC(=O)[C@@H]1CCCN1C(=O)[C@H](Cc1ccccc1)NC(=O)[C@@H]1CSC([C@@H](N)Cc2ccc(O)cc2)N1 (stereo partly drawn)	17	10.2	–	–
NC(=O)[C@@H]1CSC([C@H](Cc2c[nH]c3ccccc23)NC(=O)[C@@H]2CCCN2C(=O)[C@@H](N)Cc2ccc(O)cc2)N1 (stereo partly drawn)	70	67.8	6.75	7.55
CN1CC[C@]23c4c5ccc(O)c4O[C@H]2[C@@H](O)C=C[C@H]3[C@H]1C5 [MORPHINE]	66	–	–	–
NC(=O)[C@@H]1CSC([C@H](Cc2ccccc2)NC(=O)[C@@H]2CCCN2C(=O)[C@@H](N)Cc2ccc(O)cc2)N1 (stereo partly drawn)	65	22.7	7.85	8.01
C[C@@H](NC(=O)[C@@H](N)Cc1ccc(O)cc1)C(=O)NCC(=O)N(C)[C@@H](Cc1ccccc1)C(=O)NCCO [DAMGO]	61	–	–	7.44
NC(=O)[C@@H]1CCCN1C(=O)[C@H](Cc1ccccc1)NC(=O)[C@@H]1CCCN1C(=O)[C@@H](N)Cc1ccc(O)cc1 (H-YPFP-NH2) [listing 1 of 2 here]	65	–	–	–
NC(=O)[C@@H]1CSC([C@@H](Cc2ccccc2)NC(=O)[C@@H]2CCCN2C(=O)[C@@H](N)Cc2ccc(O)cc2)N1 (stereo partly drawn)	71	42.2	6.54	7.44
NC(=O)[C@@H]1CCCN1C(=O)[C@H](Cc1ccccc1)NC(=O)[C@@H]1CCCN1C(=O)[C@@H](N)Cc1ccc(O)cc1 (H-YPFP-NH2) [listing 2 of 2 here]	–	–	7.59	7.89
CN(C)C(=O)C(CCN1CCC(O)(c2ccc(Cl)cc2)CC1)(c1ccccc1)c1ccccc1 [LOPERAMIDE]	11	–	–	6.31
NC(=O)[C@H]1CCCN1C(=O)[C@H](Cc1ccccc1)NC(=O)[C@@H]1CCCN1C(=O)[C@@H](N)Cc1ccc(O)cc1 (H-YPF[dP]-NH2)	–	23.6	–	–
